In test [1] the test system is HT-29. In words: Cytotoxicity against human HT-29 cells after 3 days by mitochondrial transmembrane potential assay. It counts as functional, cell-based. The following applies: HT-29, 72 h.
Test [2] relates to HT-29. In words: Cytotoxicity against human HT-29 cells after 3 days by sulforhodamine B assay. It counts as functional, cell-based. To be noted: HT-29, 72 h.
Test [3] has as its system HT-29. Nature of the test: Antitumor activity against human HT-29 cells xenografted in immunodeficient NCr nu/nu mouse assessed as inhibition of tumor growth at 0.5 to 10 mg/kg, ip dosed as four daily injections on day 3,4,5 and 6 followed by fiber retrieval on day 7 by in-vivo hollow fiber assay. It counts as functional, organism-based. A digest of the protocol:
(§1)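 Murine hollow fiber model, ip route; fibers loaded per fiber with HT29 1 × 10⁶, MCF-7 5 × 10⁶, or MDA-MB-435 1 × 10⁶ cells. Dosing 0.5 to 10 mg/kg per day for four days in 5% EtOH/5% Tween 80 in physiologic saline; paclitaxel positive control at 2.0 mg/kg per day for four days. Proliferation inhibition assessed in each cell type.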

The subject of a further test is MDA-MB-435. Nature of the test: Antitumor activity against human MDA-MB-435 cells xenografted in immunodeficient NCr nu/nu mouse assessed as inhibition of tumor growth at 0.5 to 10 mg/kg, ip dosed as four daily injections on day 3,4,5 and 6 followed by fiber retrieval on day 7 by in-vivo hollow fiber assay. It counts as functional, organism-based. A digest of the protocol: as §1

The test system of another test is MCF7. Nature of the test: Antitumor activity against human MCF7 cells xenografted in immunodeficient NCr nu/nu mouse assessed as inhibition of tumor growth at 0.5 to 10 mg/kg, ip dosed as four daily injections on day 3,4,5 and 6 followed by fiber retrieval on day 7 by in-vivo hollow fiber assay. In kind it is functional, organism-based. A digest of the protocol: as §1

The source made the active and inactive calls. The calls are words filed in the database; no cut-off is given here.

For `CC(C)(O)/C=C/C(=O)[C@](C)(O)[C@H]1[C@H](O)C[C@@]2(C)[C@@H]3CC=C4[C@@H](CC(=O)[C@H](O)C4(C)C)[C@]3(C)C(=O)C[C@]12C`, the IC50 with HT-29 [1] is greater than 20 µM; with HT-29 [2], 0.039 µM.
As to `CC(C)=C[C@H]1C[C@](C)(O)[C@H]2[C@@H](C[C@@]3(C)[C@@H]4CC=C5[C@@H](CC[C@H](O)C5(C)C)[C@]4(C)C(=O)C[C@]23C)O1`, the IC50 with HT-29 [1] was greater than 20 µM; in the test with HT-29 [2], greater than 10 µM.
In the case of `CC(=O)OC(C)(C)/C=C/C(=O)[C@](C)(O)[C@H]1[C@H](O)C[C@@]2(C)[C@@H]3CC=C4[C@@H](C[C@H](O)[C@@H](O)C4(C)C)[C@]3(C)C(=O)C[C@]12C`, in the test on HT-29 [2], the IC50 is 0.54 µM.
Turning to `CC(C)(O)/C=C/C(=O)[C@](C)(O)[C@H]1[C@H](O)C[C@@]2(C)[C@@H]3CC=C4[C@@H](C[C@H](O)C(=O)C4(C)C)[C@]3(C)C(=O)C[C@]12C` [CUCURBITACIN D], the IC50 in the test with HT-29 [1] was greater than 20 µM; in the test with HT-29 [2], 0.12 µM.
On to `CC(C)(O)/C=C/C(=O)[C@](C)(O)[C@H]1[C@H](O)C[C@@]2(C)[C@@H]3CC=C4[C@@H](C=C(O)C(=O)C4(C)C)[C@]3(C)C(=O)C[C@]12C` [CUCURBITACIN I], for which the IC50 in the test with HT-29 [2] came to 0.19 µM.
Regarding `C=C(C)[C@H](O)[C@H]1C[C@](C)(O)[C@H]2[C@@H](C[C@@]3(C)[C@@H]4CC=C5[C@@H](CC[C@H](O)C5(C)C)[C@]4(C)C(=O)C[C@]23C)O1` [ELAEOCARPUCIN A], the half-maximal inhibitory concentration (IC50) with HT-29 [1] was greater than 20 µM; in the test on HT-29 [2] it was greater than 10 µM.
`C=C(C)[C@@H](O)[C@H]1C[C@](C)(O)[C@H]2[C@@H](C[C@@]3(C)[C@@H]4CC=C5[C@@H](CC[C@H](O)C5(C)C)[C@]4(C)C(=O)C[C@]23C)O1` [ELAEOCARPUCIN B]: the concentration for half-maximal inhibition (IC50) in the test on HT-29 [1] is greater than 20 µM; in the test with HT-29 [2], greater than 10 µM.
Regarding `C/C(=C\[C@H]1C[C@](C)(O)[C@H]2[C@@H](C[C@@]3(C)[C@@H]4CC=C5[C@@H](CC[C@H](O)C5(C)C)[C@]4(C)C(=O)C[C@]23C)O1)CO` [ELAEOCARPUCIN C], the inhibition result with HT-29 [3], with MDA-MB-435 and in the test with MCF7 was “inactive” each time. Also, the IC50 is greater than 20 µM with HT-29 [1] and 0.41 µM with HT-29 [2].
In the case of `C=C(C)C(=O)[C@H]1C[C@](C)(O)[C@H]2[C@@H](C[C@@]3(C)[C@@H]4CC=C5[C@@H](CC[C@H](O)C5(C)C)[C@]4(C)C(=O)C[C@]23C)O1` [ELAEOCARPUCIN D], in the test with HT-29 [2], half-maximal inhibition (IC50) was put at 5.6 µM.
Same read-out and setting: as for `C/C(C=O)=C\[C@H]1C[C@](C)(O)[C@H]2[C@@H](C[C@@]3(C)[C@@H]4CC=C5[C@@H](CC[C@H](O)C5(C)C)[C@]4(C)C(=O)C[C@]23C)O1` [ELAEOCARPUCIN E], the figure is greater than 10 µM.
With `CC(C)(O)C[C@H]1C[C@](C)(O)[C@H]2[C@@H](C[C@@]3(C)[C@@H]4CC=C5[C@@H](CC[C@H](O)C5(C)C)[C@]4(C)C(=O)C[C@]23C)O1` [ELAEOCARPUCIN F], the IC50 with HT-29 [1] was greater than 20 µM; in the test on HT-29 [2], greater than 10 µM.
With `CC(C)=C[C@@H]1O[C@@H]2C[C@@]3(C)[C@@H]4CC=C5[C@@H](CC[C@H](O)C5(C)C)[C@]4(C)C(=O)C[C@]3(C)[C@H]2[C@@](C)(O)[C@@H]1O` [ELAEOCARPUCIN G], the midpoint of inhibition with HT-29 [2], the IC50, lay at 2.9 µM.
In the case of `CC(C)=C[C@H]1C[C@](C)(O)[C@H]2[C@@H](C[C@@]3(C)[C@@H]4C(=O)C=C5[C@@H](CC[C@H](O)C5(C)C)[C@]4(C)C(=O)C[C@]23C)O1` [ELAEOCARPUCIN H], the 50% inhibitory concentration (IC50) with HT-29 [2] turned out to be 2.7 µM.
`CC(=O)O[C@H]1C(=O)[C@@]2(C)[C@H]([C@H](OC(=O)c3ccccc3)[C@]3(O)C[C@H](OC(=O)[C@H](O)[C@@H](NC(=O)c4ccccc4)c4ccccc4)C(C)=C1C3(C)C)[C@]1(OC(C)=O)CO[C@@H]1C[C@@H]2O` [PACLITAXEL] showed a half-maximal inhibitory concentration (IC50) with HT-29 [2] of 0.006 µM.

For the origin of these results see ChEMBL document CHEMBL2021769, “Isolation, structure elucidation, and biological evaluation of 16,23-epoxycucurbitacin constituents from Eleaocarpus chinensis” (J Nat Prod, 2012).
